Results pooled from the literature.
Each line is one published result; the experiments were not run side by side.
Target: Serine/threonine-protein kinase 10 (STK10, Homo sapiens, UniProt O94804)

`COc1cc2nccc(Oc3ccc(NC(=O)Nc4ccc(F)cc4F)c(F)c3)c2cc1OC` has a ΔTm of > 10 °C (thermal stability, DSF; 10 µM).
`O=C(Nc1cnn(-c2csc(C(=O)NC3COC3)c2)c1)Nc1c(F)cccc1Cl` gave a remaining activity of 89% (enzyme activity, inhibitor; 5 µM).
`Cc1cc(NC(=O)c2cccc3cc(-c4cccc5[nH]nc(N)c45)ccc23)ccc1F` gave an activity vs control of 97% (enzyme activity, inhibitor; 0.1 µM).
`O=C(O)[C@H]1[C@H](Cn2nnc3ccccc3c2=O)CC[C@@H]1C(=O)c1ccc(OCCC2CCOCC2)cc1` gave a remaining binding of 100% (cell-free assay, competition with immobilised ligand; 1 µM).
`N#CCCc1ccc2c(c1)-c1[nH]c3ccc([N+](=O)[O-])cc3c1CC(=O)N2` gave a remaining signal of 74.1% (cell-free assay; 0.5 µM).
The inhibition of `CCN(CC)CCNC(=O)c1c(C)[nH]c(/C=C2\C(=O)Nc3ccc(F)cc32)c1C` is reported as 37% (enzyme activity, inhibitor; 0.3 µM).
With `O=S(=O)(NC1CCC(c2cc(F)ccc2F)(S(=O)(=O)c2ccc(Cl)cc2)CC1)C(F)(F)F` (centres unmarked) the remaining binding was 100% (cell-free assay, competition with immobilised ligand; 1 µM).
`O=C1Nc2ccc(Cl)cc2C1=Cc1cc(Cl)c(O)c(Cl)c1` has a remaining signal of 77.1% (cell-free assay; 0.5 µM).
`c1ccc(N2CCN(Cc3nc4ccccc4[nH]3)CC2)nc1` gave a remaining binding of 100% (binding, competition with immobilised ligand; 1 µM).
`CNC(=O)c1cc(Oc2ccc(NC(=O)Nc3ccc(Cl)c(C(F)(F)F)c3)cc2)ccn1` has an inhibition of 88% (enzyme activity, inhibitor; 10 µM).
`Nc1nc(Nc2ccc(S(N)(=O)=O)cc2)nn1C(=O)c1c(F)cccc1F` gave a remaining signal of 17% (cell-free assay; 0.5 µM).
`O=C(Nc1cnn(-c2csc(C(=O)NC3COC3)c2)c1)Nc1ccccc1Cl` has a remaining activity of 87.9% (enzyme activity, inhibitor; 5 µM).
For `CNC(=O)c1cc2c(Oc3ccc(NC(=O)C4(C(=O)Nc5ccc(F)cc5)CC4)cc3)ccnc2cc1OC`, the inhibition was 75% (enzyme activity, inhibitor, radiometric; 1 µM).
`O=C1CCc2cc(Nc3cc(OC4CCOCC4)c([N+](=O)[O-])cc3Cl)ccc2N1` has a remaining binding of 100% (cell-free assay, competition with immobilised ligand; 1 µM).
With `CCN1CCN(Cc2ccc(NC(=O)c3ccc(C)c(/C=C/c4cnc5[nH]ccc5c4OC)c3)cc2C(F)(F)F)CC1` the inhibition was -39.1% (target engagement in cells, inhibitor, chemoproteomics; A-375; 50 nM).
For `Nc1ncnc2occ(-c3ccc(NC(=O)Nc4cc(C(F)(F)F)ccc4F)cc3)c12`, the remaining signal was 0% (cell-free assay, inhibitor; 20 µM).
For `Cn1nc(C(F)(F)F)cc1-c1cnc(N2CCc3cc(S(=O)(=O)Nc4c(F)cc(Cl)cc4F)cc(N4CCCC4=O)c32)nc1`, the remaining binding was 94% (cell-free assay, competition with immobilised ligand; 1 µM).
`Cc1cnc(NC2CCOCC2)nc1-n1cnc(C(=O)NC(CN)c2cc(F)cc(Cl)c2)c1` (centres unmarked) gave a remaining activity of 87% (enzyme activity, inhibitor, radiometric; 1 µM).
`Cc1cnn2ncc(-c3ccnc(N(C)C)n3)c2c1` has a remaining binding of 100% (binding; 1 µM).
With `Cc1c[nH]c2nccc(Oc3c(F)cc(Nc4cc(Cl)nc(N)n4)cc3F)c12` the remaining binding was 100% (cell-free assay, competition with immobilised ligand; 0.1 µM).
With `CCN1CCN(Cc2ccc(NC(=O)c3ccc(C)c(Oc4ccnc5[nH]ccc45)c3)cc2C(F)(F)F)CC1` the inhibition was -177% (target engagement in cells, inhibitor, chemoproteomics; A-375; 0.5 µM).
`C[C@@H](c1cccc(C#N)c1)n1cc(Cl)cc(C(N)=O)c1=N` gave a remaining binding of 86% (cell-free assay, competition with immobilised ligand; 1 µM).
`CC/C(=N\NC(=O)NCc1cccc(O)c1)c1ccc(O)c(C)c1O` has an inhibition of 1% (enzyme activity, inhibitor; 0.1 µM).
